Screening data: PubChem, several laboratories
Hits are enriched below; roughly 1.9% of the tested compounds scored in any of these assays.
NSD2 HMT inh: NSD2 histone methyltransferase inhibitors, primary screen, biochemical, AlphaScreen, single concentration, set 2; Histone-lysine N-methyltransferase NSD2 (Homo sapiens), O96028; NSD2 peptide methylation, 120 min; inhibition, % at 12.5 µM; 310,000 compounds, 0.54% hits; AID 743445, 2014; in the data active means inhibition above about 50%
MBD2 DNA inh: inhibitors of MBD2 binding to methylated DNA, primary screen, biochemical, TR-FRET, DNA-binding domain, human. inhibition, % at 4.4 µM. AID 686964, 2013. 370,000 compounds, 0.31% hits. MBD2 binding to methylated oligonucleotide; in the data active means inhibition above about 13%
LEDGF integ inh: blockers of LEDGF/p75-dependent integrase strand transfer – biochemical, TR-FRET, high throughput, primary screen. HIV-1 integrase (with human LEDGF/p75). TR-FRET IN-LEDGF/p75 DNA integration, Eu/Cy5. inhibition, % at 3.7 µM. 370,000 compounds, 0.64% hits. AID 743269, 2014;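 active means inhibition above the screen-wide mean plus 3 SD, cut at about 13% in these data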;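 further: signal is the Cy5 over europium emission ratio at 671 and 618 nm; 0% = plate median of compound wells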
CASP6 VEID inh: human caspase-6 inhibitors, primary screen, biochemical, VEID-R110 fluorescence, single point, set 2; purified caspase-6, Z-VEID-R110 cleavage fluorescence; P55212; 350,000 compounds, 0.53% hits; inhibition, % at 12.5 µM;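 active means mean inhibition across replicates at least about 35%, with every replicate also reaching that limit, limit read from the data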;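 further: 0% = median of neutral control wells and 100% = no fluorescence left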
Target sequence (P55212 24-179 limits assumed): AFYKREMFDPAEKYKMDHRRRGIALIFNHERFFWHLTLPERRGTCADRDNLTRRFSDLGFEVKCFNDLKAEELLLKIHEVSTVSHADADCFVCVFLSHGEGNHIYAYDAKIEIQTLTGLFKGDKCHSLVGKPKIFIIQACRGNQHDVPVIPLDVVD
Target sequence (P55212 194-293 limits assumed): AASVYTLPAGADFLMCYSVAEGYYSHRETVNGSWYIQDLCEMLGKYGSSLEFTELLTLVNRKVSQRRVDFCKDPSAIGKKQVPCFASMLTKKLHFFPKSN
UHRF1 binding: UHRF1 methylated DNA binding inhibitors, primary screen, counter-screen for MBD2 inhibitor project, biochemical, TR-FRET, human UHRF1, single concentration; E3 ubiquitin-protein ligase UHRF1 (Homo sapiens), Q96T88; UHRF1 binding to methylated oligo; inhibition, % at 4.4 µM; 370,000 compounds, 0.75% hits; in the data active means inhibition above about 21%;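 further: UHRF1 SRA domain binding a hemimethylated CpG hairpin DNA probe; 0% = median of test compound wells and 100% = reference inhibitor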
TDP2 absorb: human TDP2 enzyme inhibitors, primary screen, biochemical, epi absorbance, recombinant enzyme. Tyrosyl-DNA phosphodiesterase 2 (Homo sapiens), O95551. T5PNP hydrolysis, p-nitrophenol absorbance 415 nm. inhibition, % at 12.8 µM. 370,000 compounds, 0.34% hits;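 active means inhibition above the mean of all tested compounds plus 3 SD, set per campaign, cut at about 25% in these data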;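 further: 0% = DMSO with enzyme and 100% = buffer with substrate but no TDP2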
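Evaluation: % inhibition relative to enzyme-containing and enzyme-free wells. Material: recombinant human TDP2. Benchmarks: enzyme-free and DMSO wells. Timing: enzyme reaction with compound for 2 h at 37 °C. Compound dosing: 12.8 µM only. Measured by: p-Nitrophenol epi absorbance. Reagent: T5PNP substrate at 5 mM, a TopII-DNA adduct mimic. Replication: single well per compound.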
The depositor's hits bear a star.

`CCOC(=O)OC[C@@H]1[C@@H]2NC(=O)N(C)[C@@]1(CO)Oc1ccccc12` gave CASP6 VEID inh -1.3.
`O=C(CSc1nc2ccccc2n1CCc1ccccc1)c1ccc(O)c(O)c1` gave NSD2 HMT inh 101.8*, MBD2 DNA inh 25.9*, LEDGF integ inh 32.2*, CASP6 VEID inh 69.6*, UHRF1 binding 57.5* and TDP2 absorb -10.1.
Screening O=C(OCC(=O)N1CCN(C(=O)c2ccco2)CC1)c1cccc(S(=O)(=O)N2CCc3ccccc32)c1 returned NSD2 HMT inh 1.9, MBD2 DNA inh -2.0, LEDGF integ inh 0.0, CASP6 VEID inh 6.4, UHRF1 binding 20.8* and TDP2 absorb -3.0.
Cc1[nH]c2ccccc2c1C(=O)CSC(=S)N(C)C1CCCCC1 was read as NSD2 HMT inh -2.9, MBD2 DNA inh 7.4, LEDGF integ inh 5.4, UHRF1 binding 26.4* and TDP2 absorb -0.9.
Screening COc1ccc(-c2nnc(SCC(=O)N(C)C3CCS(=O)(=O)C3)n2N)cc1OC (stereo not drawn) returned NSD2 HMT inh 0.1, MBD2 DNA inh 5.8, LEDGF integ inh -2.2, CASP6 VEID inh -0.6, UHRF1 binding 42.2* and TDP2 absorb -5.2.
For C[C@H](NC(=O)[C@@H]1[C@@H](CO)[C@@H]2Cn3c(ccc(-c4ccncc4)c3=O)[C@@H]2N1C)c1ccccc1 the results were CASP6 VEID inh 1.0.
Screening C[C@@H]1CN([C@@H](C)CO)C(=O)c2cccc(NC(=O)Nc3ccccc3)c2O[C@H]1CN(C)S(=O)(=O)c1ccc(F)cc1 returned CASP6 VEID inh 0.6.
`Cc1cc(OCc2cn(CC(=O)c3ccc(O)cc3)nn2)ccc1[N+](=O)[O-]` gave MBD2 DNA inh 2.1, LEDGF integ inh -2.9, CASP6 VEID inh 7.9, UHRF1 binding 14.5 and TDP2 absorb 2.0.
CCCC(=O)C1=C(O)C(C(=O)OC)C(C)(C)CC1=N (stereo not drawn) was read as NSD2 HMT inh -0.5, MBD2 DNA inh -1.1, LEDGF integ inh -2.2, UHRF1 binding 21.2* and TDP2 absorb -10.8.
`CC(=O)N/N=C(\C)c1cccc(C(F)(F)F)c1` gave NSD2 HMT inh -3.9, MBD2 DNA inh 2.5, LEDGF integ inh 2.7, CASP6 VEID inh -2.3, UHRF1 binding 10.8 and TDP2 absorb 8.2.
COc1ccc(-n2c(C)cc(C(=O)CCl)c2C)cc1 was read as NSD2 HMT inh 11.7, MBD2 DNA inh 3.1, LEDGF integ inh 2.1, CASP6 VEID inh 3.0, UHRF1 binding 23.6* and TDP2 absorb 10.0.
For CCN(CC1COc2ccccc2O1)S(=O)(=O)c1ccc(C)cc1 (stereo not drawn) the results were NSD2 HMT inh -5.3, MBD2 DNA inh 8.6, LEDGF integ inh 3.8, UHRF1 binding 25.6* and TDP2 absorb -10.9.
CCCCNC(=O)NC1(C(F)(F)F)Oc2ccccc2O1 was read as NSD2 HMT inh -1.4, MBD2 DNA inh -1.6, LEDGF integ inh -1.9, UHRF1 binding -1.6 and TDP2 absorb 5.1.
Screening CCCCn1nnnc1C(CC)N1CCN(C/C=C/c2ccccc2)CC1 (stereo not drawn) returned MBD2 DNA inh 9.6, LEDGF integ inh 3.0, CASP6 VEID inh -1.8, UHRF1 binding 21.8* and TDP2 absorb 1.0.
CCCCN1CC(COCc2ccccc2)Oc2cccc(Oc3ccc(SC)c(C)c3)c2S1(=O)=O (stereo not drawn) was read as MBD2 DNA inh 13.0, LEDGF integ inh -1.6, CASP6 VEID inh -1.9, UHRF1 binding 23.3* and TDP2 absorb 7.4.
